Measurements from PMC10433466 (ACS Omega, 2023).
Values after ≈ are worked out from the molar mass of the structure shown. Values joined by “and” are separate entries in the source; they are usually repeats but may differ in a detail not shown here. Identical values can stand only once.

Columns and labels:
E. coli ATCC 25922 = assay: Antimicrobial susceptibility assay; type: cell-based; conditions: Escherichia coli, ATCC25922, read-out: minimum inhibitory concentration (MIC)
Procedure, shortened: (§1)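 Broth microdilution following CLSI guidance. An overnight culture was adjusted in saline to 0.5 McFarland, diluted 1:50 in CAMHB and inoculated at about 5 × 10^5 cfu/mL final. Agents were twofold serially diluted in CAMHB, mixed with equal volumes of inoculum and held at 37 °C overnight. MIC was the lowest concentration without visible turbidity, read at 595 nm. Runs were done at least twice and repeated if outside twofold agreement.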

P. aeruginosa PAO1 [1] = conditions: cited from earlier work
P. aeruginosa PAO1 [2] = assay: Antimicrobial susceptibility assay; type: cell-based; conditions: Pseudomonas aeruginosa, PAO1, read-out: minimum inhibitory concentration (MIC)
Procedure, shortened: as §1

A. baumannii ATCC 17978 = assay: Antimicrobial susceptibility assay; type: cell-based; conditions: Acinetobacter baumannii, ATCC17978, read-out: minimum inhibitory concentration (MIC)
Procedure, shortened: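 CLSI broth microdilution. Overnight culture adjusted in saline to 0.5 McFarland, then diluted 1:50 in cation-adjusted Mueller Hinton broth to about 5 × 10^5 cfu/mL final. Test compound twofold serially diluted in the same broth, mixed with an equal volume of inoculum, incubated at 37 °C overnight. MIC is the lowest concentration without visible turbidity (595 nm). Run at least twice; repeated if outside twofold agreement.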

P. aeruginosa PA86052 [3] = assay: Checkerboard assay with BLs; type: cell-based
P. aeruginosa PA107092 = assay: Checkerboard assay with BLs; type: cell-based
P. aeruginosa PA108590 [4] = assay: Checkerboard assay with BLs; type: cell-based
P. aeruginosa PA109084 = assay: Checkerboard assay with BLs; type: cell-based
P. aeruginosa PA88949 = assay: Checkerboard assay with BLs; type: cell-based
P. aeruginosa PA86052 [5] = assay: Potentiation of BL/BLI; type: cell-based
Procedure, shortened: (§2)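 Checkerboard in CAMHB: the antibiotic or BL/BLI was twofold serially diluted on one axis and the adjuvant on the other. The inoculum was prepared as for MIC (0.5 McFarland, 1:50, about 5 × 10^5 cfu/mL) and plates ran at 37 °C overnight, with turbidity read at 595 nm. Each FIC is combination MIC over single-agent MIC, and FICI is their sum: ≤0.5 synergy, 0.5–4 additive, >4 antagonism. Runs were done at least twice.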

P. aeruginosa PA108590 [6] = assay: Potentiation of BL/BLI; type: cell-based
Procedure, shortened: as §2

P. aeruginosa PAO1 [7] = assay: Outer membrane permeabilization assay; type: cell-based; conditions: NPN 10 μM
Procedure, shortened: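 PAO1 suspension (OD600 0.4–0.6) was incubated with NPN (10 μM final) in 5 mM HEPES, 5 mM glucose and 5 μM CCCP for 30 min at room temperature in the dark. Test compound was then added at varying concentrations, and fluorescence (ex 350 / em 420 nm) was recorded every 30 s.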

P. aeruginosa PAO1 [8] = assay: Checkerboard assay, antibiotic potentiation; type: cell-based; conditions: PMBN (7 μM) vs 2c 8 μg/mL (2 μM)
Procedure, shortened: as §2

P. aeruginosa PAO1 [9] = assay: Checkerboard RIF potentiation in CAMHB and Mg2+-supplemented CAMHB; type: cell-based; conditions: RIF alone
Procedure, shortened: as §2

[10] = ATM/AVI in the presence of 8 μg/mL compound 3 (3.5 μM) or PMBN (7 μM)
[11] = ATM/AVI with 8 μg/mL compound 3 (3.5 μM) or PMBN (7 μM)
[12] = CAZ/AVI in the presence of 8 μg/mL compound 3 (3.5 μM) or PMBN (7 μM)
[13] = CAZ/AVI with 8 μg/mL compound 3 (3.5 μM) or PMBN (7 μM)
[14] = CTZ/TAZ in the presence of 8 μg/mL compound 3 (3.5 μM) or PMBN (7 μM)
[15] = CTZ/TAZ with 8 μg/mL compound 3 (3.5 μM) or PMBN (7 μM)
[16] = IMI/REL in the presence of 8 μg/mL compound 3 (3.5 μM) or PMBN (7 μM)
[17] = IMI/REL with 8 μg/mL compound 3 (3.5 μM) or PMBN (7 μM)
[18] = MER/VAB in the presence of 8 μg/mL compound 3 (3.5 μM) or PMBN (7 μM)
[19] = MER/VAB with 8 μg/mL compound 3 (3.5 μM) or PMBN (7 μM)

Molecule: NC[C@H]1O[C@H](O[C@H]2[C@H](O)[C@@H](O[C@H]3O[C@H](CO)[C@@H](O)[C@H](N)[C@H]3O)[C@H](N)C[C@@H]2N)[C@H](N)C[C@@H]1O [TOB, tobramycin]
- MIC (E. coli ATCC 25922): 2 µg/mL (≈ 4.28 µM)
- synergy with NOV, RIF, MIN, LEV, CAZ (P. aeruginosa PAO1 [1]): did not synergize
- MIC (P. aeruginosa PAO1 [2]): 0.5 µg/mL (≈ 1.07 µM)
- MIC (A. baumannii ATCC 17978): 0.5 µg/mL (≈ 1.07 µM)

Molecule: CC(C)(O/N=C(\C(=O)N[C@@H]1C(=O)N2C(C(=O)[O-])=C(C[n+]3ccccc3)CS[C@H]12)c1csc(N)n1)C(=O)O [CAZ, ceftazidime]
- MICBL (P. aeruginosa PA86052 [3]; CAZ alone): 64 µg/mL
- MICBL (P. aeruginosa PA107092; CAZ alone): 128 µg/mL
- MICBL (P. aeruginosa PA108590 [4]; CAZ alone): 64 µg/mL

Molecule: C[C@@H](O)[C@H]1C(=O)N2C(C(=O)O)=C(SCCN=CN)C[C@H]12 [IMI, imipenem]
- MICBL (P. aeruginosa PA86052 [3]; IMI alone): 64 µg/mL and 32 µg/mL
- MICBL (P. aeruginosa PA109084; IMI alone): 16 µg/mL
- MICBL (P. aeruginosa PA88949; IMI alone): 64 µg/mL
- MICBL (P. aeruginosa PA107092; IMI alone): 32 µg/mL
- MICBL (P. aeruginosa PA108590 [4]; IMI alone): 32 µg/mL

Molecule: C[C@@H](O)[C@H]1C(=O)N2C(C(=O)O)=C(S[C@@H]3CN[C@H](C(=O)N(C)C)C3)[C@H](C)[C@H]12 [MER, meropenem]
- MICBL (P. aeruginosa PA86052 [3]; MER alone): 16 µg/mL
- MICBL (P. aeruginosa PA109084; MER alone): 16 µg/mL
- MICBL (P. aeruginosa PA88949; MER alone): 16 µg/mL and 32 µg/mL
- MICBL (P. aeruginosa PA107092; MER alone): 32 µg/mL and 64 µg/mL
- MICBL (P. aeruginosa PA108590 [4]; MER alone): 4 µg/mL and 8 µg/mL

Molecule: C[C@H]1[C@H](NC(=O)/C(=N\OC(C)(C)C(=O)O)c2csc(N)n2)C(=O)N1S(=O)(=O)O [ATM, aztreonam]
- MICBL (P. aeruginosa PA86052 [3]; ATM alone): 32 µg/mL
- MICBL (P. aeruginosa PA108590 [4]; ATM alone): 32 µg/mL

Molecule: polymyxin B nonapeptide [PMBN]
- MICBL/BLI [MIC with 3 or PMBN] (P. aeruginosa PA86052 [5]; [10]): 0.0625 µg/mL
- fold potentiation (P. aeruginosa PA86052 [5]; [11]): 1024 fold
- MICBL/BLI [MIC with 3 or PMBN] (P. aeruginosa PA86052 [5]; [12]): 0.25 µg/mL
- fold potentiation (P. aeruginosa PA86052 [5]; [13]): 512 fold
- MICBL/BLI [MIC with 3 or PMBN] (P. aeruginosa PA86052 [5]; [14]): 0.0625 µg/mL
- fold potentiation (P. aeruginosa PA86052 [5]; [15]): 128 fold
- MICBL/BLI [MIC with 3 or PMBN] (P. aeruginosa PA86052 [5]; [16]): 0.125 µg/mL
- fold potentiation (P. aeruginosa PA86052 [5]; [17]): 512 fold
- MICBL/BLI [MIC with 3 or PMBN] (P. aeruginosa PA86052 [5]; [18]): 0.0312 µg/mL
- fold potentiation (P. aeruginosa PA86052 [5]; [19]): 512 fold
- MICBL/BLI [MIC with 3 or PMBN] (P. aeruginosa PA108590 [6]; [10]): 2 µg/mL
- fold potentiation (P. aeruginosa PA108590 [6]; [11]): 16 fold
- MICBL/BLI [MIC with 3 or PMBN] (P. aeruginosa PA108590 [6]; [12]): 4 µg/mL
- fold potentiation (P. aeruginosa PA108590 [6]; [13]): 32 fold
- MICBL/BLI [MIC with 3 or PMBN] (P. aeruginosa PA108590 [6]; [14]): 2 µg/mL
- fold potentiation (P. aeruginosa PA108590 [6]; [15]): 2 fold
- MICBL/BLI [MIC with 3 or PMBN] (P. aeruginosa PA108590 [6]; [16]): 1 µg/mL
- fold potentiation (P. aeruginosa PA108590 [6]; [17]): 32 fold
- MICBL/BLI [MIC with 3 or PMBN] (P. aeruginosa PA108590 [6]; [18]): 4 [4] μg/mL
- fold potentiation (P. aeruginosa PA108590 [6]; [19]): 1 fold
- NPN fluorescence (OM permeabilization) (P. aeruginosa PAO1 [7]): increased fluorescence
- MIN potentiation relative to trimer 2c (P. aeruginosa PAO1 [8]): 4 fold

Molecule: Cn1c(N)c(NC(=O)NCCN)c[n+]1CC1=C(C(=O)O)N2C(=O)[C@@H](NC(=O)/C(=N\OC(C)(C)C(=O)[O-])c3nsc(N)n3)[C@H]2SC1 [CTZ, ceftolozane]
- MICBL (P. aeruginosa PA86052 [3]; CTZ alone): 8 µg/mL and 4 µg/mL
- MICBL (P. aeruginosa PA109084; CTZ alone): 8 µg/mL and 4 µg/mL
- MICBL (P. aeruginosa PA88949; CTZ alone): 4 µg/mL
- MICBL (P. aeruginosa PA107092; CTZ alone): 4 µg/mL
- MICBL (P. aeruginosa PA108590 [4]; CTZ alone): 8 µg/mL and 4 µg/mL

Molecule: CO[C@H]1/C=C/O[C@@]2(C)Oc3c(C)c(O)c4c(O)c(c(/C=N/N5CCN(C)CC5)c(O)c4c3C2=O)NC(=O)/C(C)=C\C=C\[C@H](C)[C@H](O)[C@@H](C)[C@@H](O)[C@@H](C)[C@H](OC(C)=O)[C@@H]1C [RIF, rifampicin]
- MICRIF (P. aeruginosa PAO1 [9]; CAMHB): 32 µg/mL
- MICRIF (P. aeruginosa PAO1 [9]; CAMHB with 20 mM Mg2+): 32 µg/mL
